Our source for the EC50 values is ChEMBL document CHEMBL1128736, “Synthesis and anti-HIV activity of [AZT]-[TSAO-T] and [AZT]-[HEPT] dimers as potential multifunctional inhibitors of HIV-1 reverse transcriptase” (J Med Chem, 1995).

What all share (type): functional, organism-based
The test system of test [1] is Human immunodeficiency virus 2. Nature of the test: Inhibitory effect against HIV-2 replication in CEM /TK-(thymidine kinase deficient) cells. The note with it: Human immunodeficiency virus 2, CCRF-CEM. A digest of the protocol:
(§1)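 CEM cells (4×10^5/mL; wild-type CEM/0 or thymidine kinase-deficient CEM/TK⁻) infected with HIV-1 or HIV-2 (ROD) at ~100 CCID50/mL, then mixed 1:1 with serial compound dilutions. After 4 days, virus-induced giant cell formation was scored microscopically. EC50 is the concentration inhibiting virus-induced cytopathicity by 50%.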

The test system of test [2] is Human immunodeficiency virus 2. Nature of the test: Inhibitory effect against HIV-2 replication in CEM cells. The settings on record: Human immunodeficiency virus 2, CCRF-CEM. In outline:
as §1

For test [3], the system named is Human immunodeficiency virus 1. The experiment in a line: Inhibitory effect against HIV-1 replication in CEM cells. The note with it: Human immunodeficiency virus 1, CCRF-CEM. A digest of the protocol: as §1

The EC50 is the midpoint of the concentration-response curve. Higher therefore signals lower potency in that assay. As to `Cc1cn([C@@H]2O[C@H](CO[Si](C)(C)C(C)(C)C)[C@@]3(OS(=O)(=O)C=C3N)[C@H]2O[Si](C)(C)C(C)(C)C)c(=O)n(CCCCCCCBr)c1=O`, the 50% effective concentration (EC50) in test [1] is more than 5 µM; in test [2], more than 1 µM; in test [3] it was 0.79 µM.

For `Cc1cn(C2CC(N=[N+]=[N-])C(CO)O2)c(=O)n(CCCCCBr)c1=O` (stereo not drawn), the values for the concentration for a half-maximal effect (EC50) in test [1], in test [2] and in test [3] were more than 10 µM, more than 50 µM and more than 50 µM, respectively.

On to `Cc1cn([C@@H]2O[C@H](CO[Si](C)(C)C(C)(C)C)[C@@]3(OS(=O)(=O)C=C3N)[C@H]2O[Si](C)(C)C(C)(C)C)c(=O)n(CCCn2c(=O)c(C)cn([C@H]3C[C@H](N=[N+]=[N-])[C@@H](CO)O3)c2=O)c1=O`, for which the EC50 is more than 100 µM in test [1], more than 100 µM in test [2] and 0.1 µM in test [3].

Regarding `Cc1cn([C@H]2C[C@H](O)[C@@H](CO)O2)c(=O)[nH]c1=O` [DOXRIBTIMINE], the EC50 in test [1], in test [2] and in test [3] was more than 40 µM throughout.

`Cc1cn([C@@H]2O[C@H](CO[Si](C)(C)C(C)(C)C)[C@@]3(OS(=O)(=O)C=C3N)[C@H]2O[Si](C)(C)C(C)(C)C)c(=O)n(CCCCCCn2c(=O)c(C)cn([C@H]3C[C@H](O)[C@@H](CO)O3)c2=O)c1=O`: the concentration for a half-maximal effect (EC50) in test [2] is more than 4 µM; in test [3], 0.55 µM.

Regarding `Cc1cn([C@H]2C[C@H](O)[C@@H](CO)O2)c(=O)n(CCCCCCCBr)c1=O`, the EC50 in test [1], in test [2] and in test [3] was more than 10 µM throughout.

Consider `Cc1cn(C2CC(N=[N+]=[N-])C(CO)O2)c(=O)n(CCCCCCCCBr)c1=O` (stereo not drawn), for which the EC50 in test [1], in test [2] and in test [3] was more than 8 µM throughout.

`Cc1cn(C2CC(N=[N+]=[N-])C(CO)O2)c(=O)n(CCCCCCCn2c(=O)c(C)c(Sc3ccccc3)n(COCCO)c2=O)c1=O` (stereo not drawn): the EC50 in test [2] and in test [3] was more than 5 µM each time.

In the case of `Cc1c(Sc2ccccc2)n(COCCO)c(=O)[nH]c1=O` [HEPT], the 50% effective concentration (EC50) in test [1] and in test [2] was more than 100 µM each time.

For the molecule `Cc1cn([C@@H]2O[C@H](CO[Si](C)(C)C(C)(C)C)[C@@]3(OS(=O)(=O)C=C3N)[C@H]2O[Si](C)(C)C(C)(C)C)c(=O)n(CCCn2c(=O)c(C)cn([C@H]3C[C@H](O)[C@@H](CO)O3)c2=O)c1=O`, the EC50 is more than 4 µM in test [1], more than 4 µM in test [2] and 0.06 µM in test [3].

As for `Cc1cn(C2CC(N=[N+]=[N-])C(CO)O2)c(=O)n(CCCCCCn2c(=O)c(C)c(Sc3ccccc3)n(COCCO)c2=O)c1=O` (stereo not drawn), the half-maximal effective concentration (EC50) in test [1], in test [2] and in test [3] was more than 5 µM each time.

Consider `Cc1cn([C@@H]2O[C@H](CO[Si](C)(C)C(C)(C)C)[C@@]3(OS(=O)(=O)C=C3N)[C@H]2O[Si](C)(C)C(C)(C)C)c(=O)n(CCCBr)c1=O`, for which the EC50 in test [2] was more than 100 µM; in test [3], 0.11 µM.

Consider `Cc1cn([C@@H]2O[C@H](CO[Si](C)(C)C(C)(C)C)[C@@]3(OS(=O)(=O)C=C3N)[C@H]2O[Si](C)(C)C(C)(C)C)c(=O)n(CCCCCCCCCBr)c1=O`, for which the concentration for a half-maximal effect (EC50) in test [1], in test [2] and in test [3] was more than 1 µM in each case.

With `Cc1cn([C@H]2C[C@H](N=[N+]=[N-])[C@@H](CO)O2)c(=O)[nH]c1=O` [ZIDOVUDINE], the values for the concentration giving a half-maximal response (EC50) in test [1], in test [2] and in test [3] were more than 35 µM, 0.011 µM and 0.011 µM, respectively.

Take `Cc1c(Sc2ccccc2)n(COCCO)c(=O)n(CCCCCCCBr)c1=O`: the EC50 in test [1], in test [2] and in test [3] was more than 8 µM in each case.

Turning to `Cc1cn([C@@H]2O[C@H](CO[Si](C)(C)C(C)(C)C)[C@@]3(OS(=O)(=O)C=C3N)[C@H]2O[Si](C)(C)C(C)(C)C)c(=O)n(CCCCCCCCBr)c1=O`, the half-maximal effective concentration (EC50) in test [1], in test [2] and in test [3] was more than 1 µM in each case.

For the molecule `Cc1cn([C@@H]2O[C@H](CO[Si](C)(C)C(C)(C)C)[C@@]3(OS(=O)(=O)C=C3N)[C@H]2O[Si](C)(C)C(C)(C)C)c(=O)n(CCCCCCCn2c(=O)c(C)cn([C@H]3C[C@H](N=[N+]=[N-])[C@@H](CO)O3)c2=O)c1=O`, the EC50 in test [2] was more than 100 µM; in test [3], 1.58 µM.

Turning to `Cc1cn([C@@H]2O[C@H](CO[Si](C)(C)C(C)(C)C)[C@@]3(OS(=O)(=O)C=C3N)[C@H]2O[Si](C)(C)C(C)(C)C)c(=O)n(CCCCn2c(=O)c(C)cn([C@H]3C[C@H](N=[N+]=[N-])[C@@H](CO)O3)c2=O)c1=O`, the results for the EC50 in test [1], in test [2] and in test [3] were more than 100 µM, more than 100 µM and 0.2 µM, respectively.

Take `Cc1cn([C@@H]2O[C@H](CO[Si](C)(C)C(C)(C)C)[C@@]3(OS(=O)(=O)C=C3N)[C@H]2O[Si](C)(C)C(C)(C)C)c(=O)n(CCCCCCn2c(=O)c(C)cn([C@H]3C[C@H](N=[N+]=[N-])[C@@H](CO)O3)c2=O)c1=O`: the results for the concentration for a half-maximal effect (EC50) in test [1], in test [2] and in test [3] were more than 100 µM, more than 100 µM and 0.21 µM, respectively.

As for `Cc1cn([C@@H]2O[C@H](CO[Si](C)(C)C(C)(C)C)C3(OS(=O)(=O)C=C3N)[C@H]2O[Si](C)(C)C(C)(C)C)c(=O)[nH]c1=O` (stereo partly drawn), the figures for the EC50 in test [1], in test [2] and in test [3] were more than 6 µM, more than 6 µM and 0.05 µM, respectively.

Turning to `Cc1cn([C@@H]2O[C@H](CO[Si](C)(C)C(C)(C)C)[C@@]3(OS(=O)(=O)C=C3N)[C@H]2O[Si](C)(C)C(C)(C)C)c(=O)n(CCCCCCCn2c(=O)c(C)cn([C@H]3C[C@H](O)[C@@H](CO)O3)c2=O)c1=O`, the values for the EC50 in test [2] and in test [3] were more than 4 µM and 0.22 µM, respectively.

With `Cc1cn([C@@H]2O[C@H](CO[Si](C)(C)C(C)(C)C)[C@@]3(OS(=O)(=O)C=C3N)[C@H]2O[Si](C)(C)C(C)(C)C)c(=O)n(CCCCCCCCn2c(=O)c(C)cn([C@H]3C[C@H](N=[N+]=[N-])[C@@H](CO)O3)c2=O)c1=O`, the half-maximal effective concentration (EC50) is more than 100 µM in test [2] and 1.56 µM in test [3].

For the molecule `Cc1cn(C2CC(N=[N+]=[N-])C(CO)O2)c(=O)n(CCCBr)c1=O` (stereo not drawn), the 50% effective concentration (EC50) in test [2] and in test [3] was more than 50 µM throughout.

With `Cc1cn([C@@H]2O[C@H](CO[Si](C)(C)C(C)(C)C)[C@@]3(OS(=O)(=O)C=C3N)[C@H]2O[Si](C)(C)C(C)(C)C)c(=O)n(CCCCCn2c(=O)c(C)cn([C@H]3C[C@H](N=[N+]=[N-])[C@@H](CO)O3)c2=O)c1=O`, the values for the 50% effective concentration (EC50) in test [1], in test [2] and in test [3] were more than 100 µM, more than 100 µM and 0.22 µM, respectively.

As for `Cc1cn(C2CC(N=[N+]=[N-])C(CO)O2)c(=O)n(CCCCCCCCCBr)c1=O` (stereo not drawn), the concentration for a half-maximal effect (EC50) in test [1], in test [2] and in test [3] was more than 8 µM in each case.

Take `Cc1cn([C@H]2C[C@H](O)[C@@H](CO)O2)c(=O)n(CCCCCCCn2c(=O)c(C)c(Sc3ccccc3)n(COCCO)c2=O)c1=O`: the concentration giving a half-maximal response (EC50) in test [2] and in test [3] was more than 30 µM each time.

Regarding `Cc1cn([C@@H]2O[C@H](CO[Si](C)(C)C(C)(C)C)[C@@]3(OS(=O)(=O)C=C3N)[C@H]2O[Si](C)(C)C(C)(C)C)c(=O)n(CCCCCCBr)c1=O`, the EC50 is more than 25 µM in test [2] and 0.47 µM in test [3].

In the case of `Cc1cn([C@H]2C[C@H](O)[C@@H](CO)O2)c(=O)n(CCCCCCn2c(=O)c(C)c(Sc3ccccc3)n(COCCO)c2=O)c1=O`, the EC50 in test [2] is more than 30 µM; in test [3] it was 79 µM.

Consider `Cc1c(Sc2ccccc2)n(COCCO)c(=O)n(CCCCCCBr)c1=O`, for which, in test [1], the EC50 is more than 8 µM.

On to `Cc1cn([C@@H]2O[C@H](CO[Si](C)(C)C(C)(C)C)[C@@]3(OS(=O)(=O)C=C3N)[C@H]2O[Si](C)(C)C(C)(C)C)c(=O)n(CCCCCCCCCn2c(=O)c(C)cn([C@H]3C[C@H](N=[N+]=[N-])[C@@H](CO)O3)c2=O)c1=O`, for which the EC50 in test [1] was more than 100 µM; in test [2] it was more than 100 µM; in test [3], 15.3 µM.

For the molecule `Cc1cn(C2CC(N=[N+]=[N-])C(CO)O2)c(=O)n(CCCCCCBr)c1=O` (stereo not drawn), the 50% effective concentration (EC50) in test [1] was more than 45 µM.
